Series [1] can be described thus: Selectivity index, ratio of ED50 for mouse RAW264.7 cells to ED50 for antileishmanial activity against axenic amastigote stage of Leishmania mexicana (MNYC/BZ/62/M379). It counts as toxicity. Conditions: read-out: Ratio ED50. The gist of the method: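 Selectivity index calculated as EC₅₀ in RAW macrophages (24 h alamarBlue cytotoxicity assay) divided by EC₅₀ against axenic L. mexicana amastigotes.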

A short description of series [2]: Cytotoxicity against mouse RAW264.7 cells assessed as induction of cell killing incubated for 24 hrs by alamar blue dye based fluorescence analysis. The following applies: read-out: ED50. In short, it runs like this: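 Mouse macrophages seeded at 2.5×10^5 mL⁻¹ in DMEM/10% HIFBS, 24 h at 37 °C, 5% CO₂. Then washed and held 24 h in DMEM/2% HIFBS. Compounds 100 μM to 0.41 μM in 2% HIFBS medium for 24 h. alamarBlue 4 h, then fluorescence at 560/600 nm. Cycloheximide (50 μM) positive, DMSO negative control. EC₅₀ derived.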
In general terms: Alamar Blue is a resazurin reagent that responds to reducing activity.

Series [3] deals with Leishmania mexicana. Nature of the series: Antileishmanial activity against axenic amastigote stage of Leishmania mexicana (MNYC/BZ/62/M379) assessed as induction of parasite killing incubated for 24 hrs by alamar blue dye based fluorescence analysis. The following applies: read-out: ED50 (the source's name). It counts as functional. The gist of the method: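 L. mexicana axenic amastigotes (from promastigotes by pH/temperature shift; Schneider's with 20% HIFBS) at 4x10⁵ mL⁻¹, exposed to three-fold dilutions from 50 μM to 0.21 μM for 24 h at 33 °C in sealed plates. alamarBlue then added for another 24 h, fluorescence read at 560/600 nm. Amphotericin B (50 μM) positive, DMSO negative control. Duplicates on four occasions, EC₅₀ fitted.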

Series [4] relates to Leishmania mexicana. Nature of the series: Antileishmanial activity against axenic amastigote stage of Leishmania mexicana (MNYC/BZ/62/M379) assessed as inhibition of parasite proliferation at 50 uM incubated for 24 hrs by alamar blue dye based fluorescence analysis. It counts as functional. The gist of the method:
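Primary single-point screen at 50 μM, in duplicate. Axenic L. mexicana amastigotes at 4x10⁵ mL⁻¹ incubated with compound 24 h at 33 °C in sealed plates, then alamarBlue for a further 24 h at the same temperature. Viability read by fluorescence at 560/600 nm against amphotericin B (50 μM) and DMSO controls.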

Some results are limits rather than exact numbers.

In general, inhibition refers to the relative decrease from the control value, in per cent.

As for `CC(=O)OC[C@H](OC(C)=O)[C@H](OC(C)=O)[C@@H](OC(C)=O)[C@@H]1OC[C@@]2(C)[C@@H]3CC[C@]4(C)[C@H](CC=C5[C@@H]6CC(C)(C)CC[C@]6(C(=O)O)CC[C@]54C)[C@@]3(C)CC[C@@H]2O1`, in series [1], the selectivity ratio was 1.5. For the same compound, in series [2], the CC50 at 24 h worked out at 11.1 µM. In addition, in the series on Leishmania mexicana [3], the EC50 was 7.2 µM. Besides, the inhibition at 50 µM in the series on Leishmania mexicana [4] was ≥ 95%.
As for `C[C@H](O)[C@H]1OC(C[C@@H]2OC[C@@]3(C)[C@@H]4CC[C@]5(C)[C@H](CC=C6[C@@H]7CC(C)(C)CC[C@]7(C(=O)O)CC[C@]65C)[C@@]4(C)CC[C@@H]3O2)[C@@H](O)[C@@H]1O` (stereo not given in full), the selectivity ratio in series [1] came to 2.9. Also, the CC50 at 24 h in series [2] was 30.2 µM. Further, the EC50 in the series on Leishmania mexicana [3] is 10.3 µM. Further, in the series on Leishmania mexicana [4], the inhibition at 50 µM is ≥ 95%.
On the same counts, the results for `CC1(C)CC[C@]2(C(=O)O)CC[C@]3(C)C(=CC[C@@H]4[C@@]5(C)CC[C@@H]6O[C@H](C[C@H]7O[C@H](CO)[C@@H](O)[C@H](O)[C@H]7O)OC[C@@]6(C)[C@@H]5CC[C@]43C)[C@@H]2C1` are 4.9, 36.7 µM, 7.5 µM and ≥ 95%.
As for `CC1(C)CC[C@]2(NC(=O)N3CCC[C@H]3C(=O)O)CC[C@]3(C)C(=CC[C@@H]4[C@@]5(C)CC[C@@H]6OC(C)(C)OC[C@@]6(C)[C@@H]5CC[C@]43C)[C@@H]2C1`, the selectivity ratio in series [1] is 6. For the same compound, the CC50 at 24 h in series [2] was determined as 5.4 µM. Further, in the series with Leishmania mexicana [3], the EC50 was determined as 0.9 µM. In the series with Leishmania mexicana [4], the inhibition at 50 µM is ≥ 95%.
For `CC1(C)CC[C@]2(NC(=O)O)CC[C@]3(C)C(=CC[C@@H]4[C@@]5(C)CC[C@@H]6O[C@H](C[C@H]7O[C@H](CO)[C@@H](O)[C@H](O)[C@@H]7O)OC[C@@]6(C)[C@@H]5CC[C@]43C)[C@@H]2C1`, the EC50 in the series on Leishmania mexicana [3] is > 50 µM. For the same compound, the inhibition at 50 µM in the series on Leishmania mexicana [4] was ≥ 95%.
As to `CO[C@H]1O[C@H]([C@@H]2OC[C@@]3(C)[C@@H]4CC[C@]5(C)[C@H](CC=C6[C@@H]7CC(C)(C)CC[C@]7(C(=O)O)CC[C@]65C)[C@@]4(C)CC[C@@H]3O2)[C@@H](O)[C@H](O)[C@H]1O`, the selectivity ratio in series [1] was found to be 5. Further, the CC50 at 24 h in series [2] turned out to be 29.7 µM. For the same compound, in the series with Leishmania mexicana [3], the EC50 worked out at 6 µM. Further, the inhibition at 50 µM with Leishmania mexicana [4] was ≥ 95%.
Turning to `CCOCc1ccc(C2OC[C@@]3(C)[C@@H]4CC[C@]5(C)[C@H](CC=C6[C@@H]7CC(C)(C)CC[C@]7(C(=O)O)CC[C@]65C)[C@@]4(C)CC[C@@H]3O2)o1` (stereo not given in full), the EC50 in the series with Leishmania mexicana [3] is 19.2 µM. Further, the inhibition at 50 µM in the series with Leishmania mexicana [4] was ≥ 95%.
Turning to `CN(C)CCCNC(=O)N[C@]12CCC(C)(C)C[C@H]1C1=CC[C@@H]3[C@@]4(C)CC[C@@H]5OC(C)(C)OC[C@@]5(C)[C@@H]4CC[C@@]3(C)[C@]1(C)CC2`, the EC50 in the series with Leishmania mexicana [3] turned out to be 17.5 µM. The inhibition at 50 µM in the series on Leishmania mexicana [4] was ≥ 95%.
For the compound `C[C@@H]1O[C@@H](C[C@@H]2OC[C@@]3(C)[C@@H]4CC[C@]5(C)[C@H](CC=C6[C@@H]7CC(C)(C)CC[C@]7(C(=O)O)CC[C@]65C)[C@@]4(C)CC[C@@H]3O2)[C@H](O)[C@H](O)[C@H]1O`, the EC50 in the series with Leishmania mexicana [3] amounted to 13.9 µM. Further, the inhibition at 50 µM with Leishmania mexicana [4] is ≥ 95%.
The like results for `CC1(C)CC[C@]2(C(=O)OCc3ccccc3[N+](=O)[O-])CC[C@]3(C)C(=CC[C@@H]4[C@@]5(C)CC[C@H](O)[C@@](C)(CO)[C@@H]5CC[C@]43C)[C@@H]2C1` were, in that order, > 50 µM and ≥ 95%.
As for `CC1(C)CC[C@]2(C(=O)O)CC[C@]3(C)C(=CC[C@@H]4[C@@]5(C)CC[C@H](O[C@@H]6OC[C@H](O)[C@H](O)[C@H]6O)[C@@](C)(CO)[C@@H]5CC[C@]43C)[C@@H]2C1`, the EC50 in the series on Leishmania mexicana [3] was > 50 µM. For the same compound, the inhibition at 50 µM with Leishmania mexicana [4] is ≥ 95%.
For the compound `COC(=O)[C@H](Cc1c[nH]cn1)NC(=O)N[C@]12CCC(C)(C)C[C@H]1C1=CC[C@@H]3[C@@]4(C)CC[C@@H]5OC(C)(C)OC[C@@]5(C)[C@@H]4CC[C@@]3(C)[C@]1(C)CC2`, the EC50 in the series on Leishmania mexicana [3] is 20.9 µM. Moreover, the inhibition at 50 µM in the series with Leishmania mexicana [4] was ≥ 95%.
Turning to `CC(=O)OC[C@@]1(C)[C@@H]2CC[C@]3(C)[C@H](CC=C4[C@@H]5CC(C)(C)CC[C@]5(NC(=O)N5CCCC5)CC[C@]43C)[C@@]2(C)CC[C@@H]1O`, in series [1], the selectivity ratio was determined as 1. Besides, in series [2], the CC50 at 24 h was 10.9 µM. For the same compound, the EC50 with Leishmania mexicana [3] came out at 10.4 µM. Besides, the inhibition at 50 µM in the series with Leishmania mexicana [4] was ≥ 95%.
The like results for `CC1(C)CC[C@]2(C(=O)O)CC[C@]3(C)C(=CC[C@@H]4[C@@]5(C)CC[C@@H]6O[C@H]([C@H](O)[C@@H](O)[C@H](O)[C@H](O)CO)OC[C@@]6(C)[C@@H]5CC[C@]43C)[C@@H]2C1` were, in that order, 6.7, 29.6 µM, 4.5 µM and ≥ 95%.
Take `CC1(C)CC[C@]2(NC(=O)NCCCn3ccnc3)CC[C@]3(C)C(=CC[C@@H]4[C@@]5(C)CC[C@@H]6OC(C)(C)OC[C@@]6(C)[C@@H]5CC[C@]43C)[C@@H]2C1`: the EC50 in the series on Leishmania mexicana [3] came to 37.6 µM. Besides, in the series on Leishmania mexicana [4], the inhibition at 50 µM is ≥ 95%.
On to `C[C@@H]1O[C@@H](C[C@@H]2OC[C@@]3(C)[C@@H]4CC[C@]5(C)[C@H](CC=C6[C@@H]7CC(C)(C)CC[C@]7(C(=O)O)CC[C@]65C)[C@@]4(C)CC[C@@H]3O2)[C@@H](O)[C@H](O)[C@@H]1O`, for which the EC50 with Leishmania mexicana [3] is 19.4 µM. Besides, the inhibition at 50 µM in the series with Leishmania mexicana [4] is ≥ 95%.
Take `CC1(C)CC[C@]2(NC(=O)N3CCCC3)CC[C@]3(C)C(=CC[C@@H]4[C@@]5(C)CC[C@H](O)[C@@](C)(CO)[C@@H]5CC[C@]43C)[C@@H]2C1`: in the series on Leishmania mexicana [3], the EC50 was 15.3 µM. Moreover, the inhibition at 50 µM in the series with Leishmania mexicana [4] was ≥ 95%.
For `CC1(C)CC[C@]2(NC(=O)N3CCC[C@H]3CN3CCCC3)CC[C@]3(C)C(=CC[C@@H]4[C@@]5(C)CC[C@@H]6OC(C)(C)OC[C@@]6(C)[C@@H]5CC[C@]43C)[C@@H]2C1`, the EC50 in the series on Leishmania mexicana [3] is > 50 µM. For the same compound, the inhibition at 50 µM with Leishmania mexicana [4] is ≥ 95%.
Consider `CC1(C)CC[C@]2(C(=O)O)CC[C@]3(C)C(=CC[C@@H]4[C@@]5(C)CC[C@H](O)[C@@](C)(C=O)[C@@H]5CC[C@]43C)[C@@H]2C1`, for which, in series [1], the selectivity ratio was determined as 3.8. Further, the CC50 at 24 h in series [2] is 36.6 µM. In addition, the EC50 in the series on Leishmania mexicana [3] was found to be 9.6 µM. The inhibition at 50 µM in the series with Leishmania mexicana [4] is ≥ 95%.
As to `CC1(C)CC[C@]2(C(=O)O)CC[C@]3(C)C(=CC[C@@H]4[C@@]5(C)CC[C@@H]6O[C@H](C[C@H]7O[C@H](CO)[C@H](O)[C@H](O)[C@H]7O)OC[C@@]6(C)[C@@H]5CC[C@]43C)[C@@H]2C1`, the EC50 with Leishmania mexicana [3] is 21.7 µM. For the same compound, the inhibition at 50 µM in the series on Leishmania mexicana [4] was ≥ 95%.
With `CC1(C)CC[C@]2(C(=O)O)CC[C@]3(C)C(=CC[C@@H]4[C@@]5(C)CC[C@@H]6O[C@H]([C@H](O)[C@@H](O)[C@H](O)CO)OC[C@@]6(C)[C@@H]5CC[C@]43C)[C@@H]2C1`, the selectivity ratio in series [1] is 3. Moreover, in series [2], the CC50 at 24 h stood at 29.2 µM. Further, in the series on Leishmania mexicana [3], the EC50 came to 9.7 µM. Also, the inhibition at 50 µM in the series with Leishmania mexicana [4] was ≥ 95%.
For the compound `CC1(C)CC[C@]2(C(=O)OCc3ccc([N+](=O)[O-])cc3)CC[C@]3(C)C(=CC[C@@H]4[C@@]5(C)CC[C@H](O)[C@@](C)(CO)[C@@H]5CC[C@]43C)[C@@H]2C1`, the EC50 in the series with Leishmania mexicana [3] was determined as 36.2 µM. Further, the inhibition at 50 µM in the series with Leishmania mexicana [4] was ≥ 95%.
In the case of `COC(=O)[C@]12CCC(C)(C)C[C@H]1C1=CC[C@@H]3[C@@]4(C)CC[C@@H]5O[C@H]([C@H](O)[C@@H](O)[C@H](O)[C@H](O)CO)OC[C@@]5(C)[C@@H]4CC[C@@]3(C)[C@]1(C)CC2`, the selectivity ratio in series [1] was 1.1. Further, in series [2], the CC50 at 24 h amounted to 10.2 µM. The EC50 in the series with Leishmania mexicana [3] is 9.5 µM. Besides, the inhibition at 50 µM in the series with Leishmania mexicana [4] was ≥ 95%.
On the same counts, the results for `COC(=O)[C@]12CCC(C)(C)C[C@H]1C1=CC[C@@H]3[C@@]4(C)CC[C@@H]5O[C@H](c6ccccc6C(=O)O)OC[C@@]5(C)[C@@H]4CC[C@@]3(C)[C@]1(C)CC2` are 0.5, 4.8 µM, 10 µM and ≥ 95%.

(Values after ChEMBL document CHEMBL4673181, “An investigation of the antileishmanial properties of semi-synthetic saponins” (RSC Med Chem, 2020).)
